This passage reports IC50 and Activity results from ChEMBL document CHEMBL1146364, “High-throughput assay for the identification of Hsp90 inhibitors based on Hsp90-dependent refolding of firefly luciferase” (Bioorg Med Chem, 2007).

Test [1] deals with MCF7. In words: Antiproliferative activity against MCF7 cells after 72 hrs. The class given is functional, cell-based. To be noted: Homo sapiens, MCF7, 72 h. The essentials:
(§1)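 Seeded at 2000 cells/well and left to attach overnight at 37 °C, 5% CO2. MCF-7 cells kept in 1:1 DMEM:Ham's F-12 with non-essential amino acids, 2 mM L-glutamine, pen/strep and 10% FBS. SkBr3 cells kept in McCoy's 5A with the same supplements. Compounds added over a range of concentrations in DMSO (1% final). After 72 h, viable cells counted by MTS/PMS. 1% DMSO wells set as 100% proliferation.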

The species named for test [2] is Oryctolagus cuniculus. As to the kind of experiment: (§2) Inhibition of Hsp90-dependent luciferase renaturation in rabbit reticulocyte after 30 mins by luciferase refolding assay. The essentials: (§3)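 Luciferase in stability buffer (0.5 mg/mL) heat-denatured at 41 °C for 10 min. Compound in DMSO (1 μL) mixed with cold mix (Tris pH 7.7, Mg(OAc)2, KCl, ATP, creatine phosphate), creatine phosphokinase and denatured luciferase. Started with rabbit reticulocyte lysate diluted in 20 mM Tris-HCl pH 7.4/75 mM KCl. Ran 30 min at 25 °C, then luciferin/ATP buffer added and light read over 10 s. IC50 taken against DMSO control. Triplicates, at least two experiments.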

The test system of test [3] is SK-BR-3. In words: Antiproliferative activity against SkBr3 cells after 72 hrs. To be noted: Homo sapiens, SK-BR-3, 72 h. The test is classed as functional, cell-based. In a few lines:
as §1

Test [4] deals with SK-BR-3. As to the kind of experiment: Induction of Hsp90-dependent Her2 protein degradation in Skbr3 cells after 24 hrs by ELISA. The class given is functional, cell-based. To be noted: Homo sapiens, SK-BR-3, 24 h. In a few lines: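 SkBr3 cells seeded at 3000/well and attached overnight, then exposed to compounds at varying concentrations for 24 h. Cell number checked under the microscope against DMSO wells. Cells then washed, fixed and permeabilized in −20 °C methanol, and blocked with 5% BSA/PBST. Probed overnight at 4 °C with rabbit anti-Her2 (1:500), then with HRP anti-rabbit IgG (1:1000) for 2 h. Read by chemiluminescence.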

The nature of test [5]: as §2. Set-up: species or system Oryctolagus cuniculus. In a few lines: as §3
Test [6] relates to MCF7. As to the kind of experiment: Induction of AKT degradation in MCF7 cells. The class given is functional, cell-based. To be noted: Homo sapiens. The essentials: (§4)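 MCF-7 cells seeded at 1×10^6 per dish and attached overnight. Compound added at varying concentrations for 36 h at 37 °C, 5% CO2. Client protein loss assessed by western blot. Controls: GA 500 nM and DMSO.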

The test system of test [7] is MCF7. In words: Induction of Her2 degradation in MCF7 cells. The class given is functional, cell-based. To be noted: Homo sapiens. In a few lines:
as §4

Test [8] deals with MCF7. In words: Induction of Raf1 degradation in MCF7 cells. To be noted: Homo sapiens. The class given is functional, cell-based. The essentials:
as §4

Activity calls are given as the source filed them. The calls are words filed in the database; no cut-off is given here. A value given as a limit tells only on which side of the number the result lay.

Regarding `CCOc1ccccc1NC(=O)CSc1ccccn1`, the IC50 in test [1], in test [3] and in test [4] was > 100 µM in each case. The result in test [2] was inactive.
In the case of `COc1ccccc1CNC(=O)c1ccc(C)cc1`, the IC50 in test [1] was > 100 µM; in test [5], 22 µM; in test [3] it was > 100 µM; in test [4], > 100 µM.
With `CC1=NN(c2ccc(Cl)cc2)C(=O)C1`, the IC50 in test [1] is > 100 µM; in test [5] it was 2.1 µM; in test [3] it was > 100 µM; in test [4] it was > 100 µM.
Regarding `CCOc1ccc(Nc2nc(-c3sc(NC(C)=O)nc3C)cs2)cc1`, the IC50 in test [1] was 2.1 µM; in test [5], 1.9 µM; in test [3], 15 µM; in test [4], 12.5 µM. Besides, the result in test [6], in test [7] and in test [8] was Active.
`Nc1ncc(-c2cccs2)s1`: the IC50 in test [1] was > 100 µM; in test [5], 55 µM; in test [3], > 100 µM; in test [4] it was > 100 µM.
In the case of `COc1ccc(/C=C2/SC(=O)NC2=O)cc1OC`, the IC50 is > 100 µM in test [1], 190 µM in test [5], > 100 µM in test [3] and > 100 µM in test [4].
For the compound `Oc1c(C(Nc2cccc(Cl)c2)c2ccncc2)ccc2cccnc12` (stereo unspecified), the IC50 in test [1] turned out to be 4 µM; in test [5], 36 µM; in test [3], 23 µM; in test [4], 33 µM.
Turning to `Cc1c(Cc2ccccc2)sc(NC(=O)c2ccc([N+](=O)[O-])cc2)c1C(N)=O`, the IC50 in test [1] came to 41 µM; in test [3], 55 µM; in test [4], 64 µM. For the same compound, in test [2], the result was inactive.
Take `CSc1nnc2c(n1)OC=Nc1ccccc1-2`: the IC50 in test [1] is > 100 µM; in test [5], 15 µM; in test [3], > 100 µM; in test [4], > 100 µM.
On to `CCOC(=O)Oc1ccc2c(c1)C(C)=CC(C)(C)N2`, for which the 50% inhibitory concentration (IC50) in test [1] was 3 µM; in test [5] it was 16 µM; in test [3], 2.4 µM; in test [4], 4.4 µM. The outcome in test [6], in test [7] and in test [8] was Active.
Regarding `O=C(CSc1nnnn1-c1ccc(F)cc1F)Nc1ccc2c(c1)OCCO2`, the IC50 in test [1] was > 100 µM; in test [5] it was 4.4 µM; in test [3], > 100 µM; in test [4], > 100 µM.
Turning to `Cc1nc(N)sc1-c1csc(Nc2ccccc2)n1`, the IC50 is 44 µM in test [1], 15 µM in test [5], 55 µM in test [3] and 61 µM in test [4].
Take `Oc1ccc(O)c(SCCCCN2CCOCC2)c1`: the IC50 in test [1] is 19 µM; in test [5] it was 120 µM; in test [3], 7.8 µM; in test [4], 4.7 µM.
For the compound `Cc1ccc(Nc2cc(C)c(O)c(C)c2)cc1`, the IC50 in test [1] was determined as 9.1 µM; in test [5], 6.7 µM; in test [3] it was 15 µM; in test [4] it was 10.9 µM.
The corresponding values for `CCc1ccc(O)c(/N=C/c2cccc(C)c2O)c1` are 25 µM, 7 µM, 9 µM and 8.9 µM.
As to `CCNC(=O)c1c(N)sc2c1CCCCC2`, the IC50 in test [1] is 93 µM; in test [5] it was 23 µM; in test [3], 76 µM; in test [4], 44 µM.
As to `C=CCOc1ccccc1/C=C1\C(=O)N(c2cccc(Cl)c2)N=C1C`, the half-inhibitory concentration (IC50) came to 34 µM in test [1], 4.5 µM in test [5], 39 µM in test [3] and 51.6 µM in test [4].
The corresponding values for `COc1ccc(C(=O)/C=C(\C)Nc2ccccc2O)cc1` are > 100 µM, 15 µM, 25 µM and 21.3 µM.
As to `N#CC1=C(N)N2C(=C(C#N)C1c1cccs1)Sc1ccccc12` (stereo unspecified), the IC50 in test [1] was > 100 µM; in test [5] it was 13 µM; in test [3] it was 42 µM; in test [4], 67 µM.
Regarding `Cc1cc2nn(-c3ccc(Cl)cc3)nc2cc1NC(=O)C(C)C`, the IC50 in test [1] is > 100 µM; in test [5] it was 0.12 µM; in test [3], > 100 µM; in test [4], > 100 µM.
